Activity calls are given as the source filed them. The rule behind the calls is not given here.
What was measured:
Type in all cases: functional, organism-based
Escherichia coli [1] = assay: Antibacterial activity against Escherichia coli K12 assessed as bacterial growth inhibition at 32 ug/ml measured after 16 hrs by broth microdilution method; conditions: K-12
Method in brief: (§1)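 Broth microdilution in Mueller Hinton broth, triplicate. Direct colony suspension at 1.5 x 10^8 CFU/mL diluted to ~10^5 CFU/mL. Serial dilutions made from DMSO stocks at 1 mg/mL; vancomycin positive control, blank medium negative control. Incubated 16 h at optimum temperature. MIC is the lowest concentration without visible growth at 600 nm; mean of triplicate determinations.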

Pseudomonas aeruginosa = assay: Antibacterial activity against Pseudomonas aeruginosa ATCC 27853 assessed as bacterial growth inhibition at 32 ug/ml measured after 16 hrs by broth microdilution method
Klebsiella pneumoniae = assay: Antibacterial activity against Klebsiella pneumoniae ATCC 700603 assessed as bacterial growth inhibition at 32 ug/ml measured after 16 hrs by broth microdilution method
Escherichia coli [2] = assay: Antibacterial activity against Escherichia coli K12 assessed as bacterial death up to 256 ug/ml measured after 16 hrs by broth microdilution method; conditions: K-12; method in brief: as §1
Candida albicans = assay: Antifungal activity against Candida albicans ATCC 90028 assessed as fungal growth inhibition at 32 ug/ml measured after 16 hrs by broth microdilution method
Escherichia coli [3] = assay: Antibacterial activity against Escherichia coli ATCC 25922 assessed as bacterial growth inhibition at 32 ug/ml measured after 16 hrs by broth microdilution method
Staphylococcus aureus [4] = assay: Antibacterial activity against Staphylococcus aureus JE2 assessed as bacterial growth inhibition at 32 ug/ml measured after 16 hrs by broth microdilution method; method in brief: as §1
Cryptococcus neoformans = assay: Antifungal activity against Cryptococcus neoformans var. grubii H99 ATCC […] as fungal growth inhibition at 32 ug/ml measured after 16 hrs by broth microdilution method; conditions: var. grubii H99 ATCC 208821
Staphylococcus aureus [5] = assay: Antibacterial activity against Staphylococcus aureus JE2 assessed as bacterial death up to 256 ug/ml measured after 16 hrs by broth microdilution method; method in brief: as §1
Staphylococcus aureus [6] = assay: Antibacterial activity against methicillin-resistant Staphylococcus aureus ATCC 43300 assessed as bacterial growth inhibition at 32 ug/ml measured after 16 hrs by broth microdilution method
Acinetobacter baumannii = assay: Antibacterial activity against Acinetobacter baumannii ATCC 19606 assessed as bacterial growth inhibition at 32 ug/ml measured after 16 hrs by broth microdilution method; conditions: ATCC 19606 = CIP 70.34 = JCM 6841
Chlamydia trachomatis = assay: Anti-chlamydial activity against Chlamydia trachomatis Serovar LGV-L2 infected in Hep2 cells assessed as inhibition of chlamydial inclusion at 50 ug/ml treated at 8 hrs post infection and measured at 24 hrs post-infection by immunofluorescence assay
Method in brief: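 HEp-2 cells infected with C. trachomatis serovar L2. Compounds at 50 μg/mL added 8 hpi; inclusion number and size assessed by immunofluorescence at 24 hpi against untreated cells. Cell morphology and viability checked by phase-contrast microscopy.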

| SMILES | inhibition (Escherichia coli [1]) | inhibition (Pseudomonas aeruginosa) | inhibition (Klebsiella pneumoniae) | Activity (Escherichia coli [2]) | inhibition (Candida albicans) | inhibition (Escherichia coli [3]) | inhibition (Staphylococcus aureus [4]) | inhibition (Cryptococcus neoformans) | Activity (Staphylococcus aureus [5]) | inhibition (Staphylococcus aureus [6]) | inhibition (Acinetobacter baumannii) | inhibition (Chlamydia trachomatis) |
| --- | --- | --- | --- | --- | --- | --- | --- | --- | --- | --- | --- | --- |
| NCCBr | inactive | inactive | inactive | inactive | inactive | inactive | inactive | inactive | inactive | inactive | inactive |  |
| CC(C(=O)N1CCN(c2ccc(Cl)c(Cl)c2)CC1)S(=O)(=O)c1ccc(C(F)(F)F)cn1 (stereo not given) | inactive | inactive | inactive |  | inactive | inactive | inactive | inactive |  | inactive | inactive | inactive |
| CC(C)(C(=O)NCCCc1ccccc1)S(=O)(=O)c1ccc(Cl)cn1 |  |  |  |  |  |  |  |  |  |  |  | Active |
| Cc1ccc(C)c(N2CCN(C(=O)C(C)S(=O)(=O)c3ccc(C(F)(F)F)cn3)CC2)c1 (stereo not given) | inactive | inactive | inactive |  | inactive | inactive | inactive | inactive |  | inactive | inactive | inactive |
| CC(C)(C(=O)N1CCN(c2ccccn2)CC1)S(=O)(=O)c1ccc(C(F)(F)F)cn1 | inactive | inactive | inactive |  | inactive | inactive | inactive | inactive |  | inactive | inactive | inactive |
| CC(C)(C(=O)NCCSc1ccccc1)S(=O)(=O)c1ccc(C(F)(F)F)cn1 |  |  |  |  |  |  |  |  |  |  |  | inactive |
| CC(C)(C(=O)NCCSc1ccccc1Cl)S(=O)(=O)c1ccc(C(F)(F)F)cc1 | inactive | inactive | inactive |  | inactive | inactive | inactive | inactive |  | inactive | inactive | Active |
| CC(C)(C(=O)NCCOc1ccccc1)S(=O)(=O)c1ccccc1 |  |  |  |  |  |  |  |  |  |  |  | inactive |
| CC(C)(C(=O)NCCOc1ccccc1Cl)S(=O)(=O)c1ccc(C(F)(F)F)cn1 | inactive | inactive | inactive | inactive | inactive | inactive | inactive | inactive | inactive | inactive | inactive | Active |
| CC(C)(C(=O)NCCCc1ccccc1)S(=O)(=O)c1ccccn1 | inactive | inactive | inactive |  | inactive | inactive | inactive | inactive |  | inactive | inactive | inactive |
| CC(C)(C(=O)NCCOc1ccc(Cl)cc1)S(=O)(=O)c1ccc(C(F)(F)F)cc1 | inactive | inactive | inactive |  | inactive | inactive | inactive | inactive |  | inactive | inactive | inactive |
| Cc1ccc(C)c(N2CCN(C(=O)C(C)(C)S(=O)(=O)c3ccc(C(F)(F)F)cn3)CC2)c1 | inactive | inactive | inactive |  | inactive | inactive | inactive | inactive |  | inactive | inactive | Active |
| NCCCc1ccccc1 | inactive | inactive | inactive |  | inactive | inactive | inactive | inactive |  | inactive | inactive |  |
| Cc1ccccc1N1CCN(C(=O)C(C)S(=O)(=O)c2ccc(C(F)(F)F)cn2)CC1 (stereo not given) | inactive | inactive | inactive |  | inactive | inactive | inactive | inactive |  | inactive | inactive | inactive |
| COc1cccc(N2CCN(C(=O)C(C)(C)S(=O)(=O)c3ccc(C(F)(F)F)cn3)CC2)c1 | inactive | inactive | inactive |  | inactive | inactive | inactive | inactive |  | inactive | inactive | Active |
| CC(C)(C(=O)NCCSc1ccc(Cl)cc1)S(=O)(=O)c1ccc(C(F)(F)F)cc1 | inactive | inactive | inactive |  | inactive | inactive | inactive | inactive |  | inactive | inactive | Active |
| CC(C)(C(=O)NCCOc1ccccc1Cl)S(=O)(=O)c1ccc(C(F)(F)F)cc1 | inactive | inactive | inactive |  | inactive | inactive | inactive | inactive |  | inactive | inactive | Active |
| CC(C)(C(=O)NCCOc1ccc(Cl)cc1)S(=O)(=O)c1ccc(C(F)(F)F)cn1 | inactive | inactive | inactive |  | inactive | inactive | inactive | inactive |  | inactive | inactive | inactive |
| CC(C)(C(=O)N1CCN(c2ccccc2)CC1)S(=O)(=O)c1ccc(C(F)(F)F)cn1 | inactive | inactive | inactive |  | inactive | inactive | inactive | inactive |  | inactive | inactive | inactive |
| CC(C(=O)NCCCc1ccccc1)S(=O)(=O)c1ccc(C(F)(F)F)cn1 (stereo not given) | inactive | inactive | inactive |  | inactive | inactive | inactive | inactive |  | inactive | inactive | inactive |
| CC(C)(C(=O)NCCOc1ccc(Cl)cc1)S(=O)(=O)c1ccccc1 | inactive | inactive | inactive |  | inactive | inactive | inactive | inactive |  | inactive | inactive | inactive |
| CC(C)(C(=O)N1CCN(Cc2ccc(F)cc2)CC1)S(=O)(=O)c1ccc(C(F)(F)F)cn1 | inactive | inactive | inactive |  | inactive | inactive | inactive | inactive |  | inactive | inactive | inactive |

Source: ChEMBL document CHEMBL4342502, “Synthesis and Antichlamydial Activity of Molecules Based on Dysregulators of Cylindrical Proteases” (J Med Chem, 2020)
